Source: article PMC5634614 (Molecular imaging and biology : MIB : the official …, 2017)
Like-named read-outs stand apart in the source and are kept apart here.

Experiments:
[1] = target: C6-2B mitochondria (rat glioma); details: C6-2B mitochondria (rat glioma) with [3H]PK11195; ref [28]; cited from earlier work
[2] = target: mitochondrial TSPO (mTSPO) (Mus musculus, UniProt P50637); test: 2D 1H-15N HSQC NMR titration of TSPO with ligands; assay type: binding; details: 5.0 mM ligand, 0.2 mM TSPO in DPC
How it was run: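 15N-labeled mitochondrial TSPO was expressed in E. coli BL21(DE3) in M9 minimal medium, then solubilized and purified in DPC detergent. 2D 1H-15N HSQC spectra were recorded with and without ligand (5.0 mM) on an 800-MHz spectrometer at 42 °C. Samples held 0.2 mM TSPO in ~2 % (w/v) DPC, 25 mM MES pH 6.0 and 100 mM NaCl.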

TSPO [3] = target: T1, TSPO (Rattus norvegicus, UniProt P16257); test: Radioligand displacement of [3H]PK11195 in C6 glioma cell lysate; assay type: binding; details: for TSPO binding affinity, fold greater than 1 (DPA-714): relative to 1 (DPA-714); for TSPO binding affinity, fold greater than 2 (VUIIS1008): relative to 2
Plasma protein binding = assay type: in vitro ADME
TSPO [4] = target: T1, TSPO; details: ref [18], [19], cited from earlier work
TSPO [5] = target: T1, TSPO; details: n = 5, prior study, ref [18], [19], cited from earlier work

SMILES: CCC(C)N(C)C(=O)c1cc2ccccc2c(-c2ccccc2Cl)n1 (stereo not shown) [[^3H]PK11195]
- Kd [1]: 5.73 ± 2.38 nM

SMILES: CCc1cc(C)n2nc(-c3ccc(OCCF)cc3)c(CC(=O)N(CC)CC)c2n1 [3B, N,N-diethyl-2-(5-ethyl-2-(4-(2-fluoroethoxy)phenyl)-7-methylpyrazolo[1,5-a]pyrimidin-3-yl)acetamide]
- saturation of ligand-bound state of TSPO (HSQC) [2]: completely saturated the ligand-bound state
- IC50 (TSPO [3]): 0.0194 nM
- Ki (TSPO [3]): 0.00947 nM
- TSPO binding affinity, fold greater than 1 (DPA-714) (TSPO [3]): 500 fold
- TSPO binding affinity, fold greater than 1 (DPA-714) (TSPO [3]; listed as VUIIS1009B): approximately 500 fold
- TSPO binding affinity, fold greater than 2 (VUIIS1008) (TSPO [3]): 20 fold
- unbound fraction compared with DPA-714 (Plasma protein binding): lower unbound fraction than DPA-714
- unbound fraction, difference compared with 3A (Plasma protein binding): 0.54%

SMILES: CCc1cc(C)nc2c(CC(=O)N(CC)CC)c(-c3ccc(OCCF)cc3)nn12 [3A, N,N-diethyl-2-(7-ethyl-2-(4-(2-fluoroethoxy)-phenyl)-5-methylpyrazolo[1,5-a]pyrimidin-3-yl)acetamide]
- IC50 (TSPO [3]): 0.0144 nM
- Ki (TSPO [3]): 0.00704 nM
- TSPO binding affinity, fold greater than 1 (DPA-714) (TSPO [3]): 500 fold
- TSPO binding affinity, fold greater than 1 (DPA-714) (TSPO [3]; listed as VUIIS1009A): approximately 500 fold
- TSPO binding affinity, fold greater than 2 (VUIIS1008) (TSPO [3]): 20 fold
- unbound fraction compared with DPA-714 (Plasma protein binding): lower unbound fraction than DPA-714

SMILES: CCc1cc(CC)n2nc(-c3ccc(OCCF)cc3)c(CC(=O)N(CC)CC)c2n1 [VUIIS1008]
- IC50 (TSPO [4]; previously reported): 0.3 nM

SMILES: CCc1cc(CC)n2nc(-c3ccc(OCC[18F])cc3)c(CC(=O)N(CC)CC)c2n1 [[^18F]VUIIS1008, 2-(5,7-diethyl-2-(4-(2-[(18)F]fluoroethoxy)phenyl)pyrazolo[1,5-a]pyrimidin-3-yl)-N,N-diethylacetamide]
- VT (total distribution volume from kinetic parameters) (TSPO [5]; brain): 4.210 ± 1.612
- k1 (TSPO [5]; brain): 0.881 ±0.392
- k1/k2 (TSPO [5]; brain): 0.855 ± 0.325
- k2 (TSPO [5]; brain): 2.078 ± 1.666
- k3 (TSPO [5]; brain): 0.172 ± 0.070
- k3/k4 (binding potential, BPND) (TSPO [5]; brain): 4.435 ± 1.387
- k4 (TSPO [5]; brain): 0.037 ± 0.004
- VT (total distribution volume from kinetic parameters) (TSPO [5]; tumor): 25.224 ± 10.035
- k1 (TSPO [5]; tumor): 0.709 ± 0.306
- k1/k2 (TSPO [5]; tumor): 1.902 ± 0.816
- k2 (TSPO [5]; tumor): 0.442 ± 0.101
- k3 (TSPO [5]; tumor): 0.113 ±0.013
- k3/k4 (binding potential, BPND) (TSPO [5]; tumor): 12.634 ± 1.406
- k4 (TSPO [5]; tumor): 0.009 ± 0.002
- enhancement in TSPO affinity compared to 1 (TSPO [4]; prior studies): 36 fold
